{"data": "Measurements of several laboratories", "target": "Mitogen-activated protein kinase 14 (MAPK14, Homo sapiens, UniProt Q16539)", "note": "Lines come from different studies, so protocols differ."}
{"SMILES": "N#Cc1ccc(NC(=O)Nc2ccccc2)cc1", "effect on": "cell-free assay", "method": "competition with immobilised ligand", "tested at": "25 µM", "quantity": "remaining binding", "result": "79%"}
{"SMILES": "COc1ccc2[nH]c3c4[nH]c5ccc(OC)cc5c4c4c(c3c2c1)C(=O)NC4=O", "effect on": "binding", "method": "competition with immobilised ligand", "tested at": "1 µM", "quantity": "remaining binding", "result": "87%"}
{"SMILES": "C=CC(=O)N1CCC([C@@H]2CCNc3c(C(N)=O)c(-c4ccc(Oc5ccccc5)cc4)nn32)CC1", "effect on": "enzyme activity", "mode": "inhibitor", "tested at": "1 µM", "quantity": "inhibition", "result": "1%"}
{"SMILES": "COc1ccc2oc(-c3ccc4nc(N)oc4c3)c/c(=N\\c3ccccc3NC(=O)CCN)c2c1", "effect on": "binding", "tested at": "1 µM", "quantity": "remaining binding", "result": "109%"}
{"SMILES": "CC#CC(=O)N1CCC[C@H]1c1nc(-c2ccc(C(=O)Nc3ccccn3)cc2)c2c(N)nccn12", "effect on": "enzyme activity", "mode": "inhibitor", "tested at": "1 µM", "quantity": "inhibition", "result": "0%"}
{"SMILES": "CN1CCN(C(=O)c2ccc(NC(=O)Nc3ccc(N(C)c4ccnc(Nc5ccc(CS(C)(=O)=O)cc5)n4)cc3)cc2)CC1", "effect on": "binding", "method": "competition with immobilised ligand", "tested at": "1 µM", "quantity": "remaining binding", "result": "83%"}
{"SMILES": "CCCCC(=O)Nc1ccc(-c2ccc3ncn(CCC)c(=O)c3c2)cn1", "effect on": "binding", "method": "competition with immobilised ligand", "tested at": "0.5 µM", "quantity": "remaining binding", "result": "88%"}
{"SMILES": "C1=C/COCc2cc(ccc2OCCN2CCCC2)Nc2nccc(n2)-c2cccc(c2)COC/1", "effect on": "cell-free assay", "tested at": "0.1 µM", "quantity": "remaining signal", "result": "89%"}
{"SMILES": "C#Cc1cnc(Nc2ccnc(CO)c2)nc1Nc1ccccc1S(C)(=O)=NC#N (stereo not drawn)", "effect on": "cell-free assay", "tested at": "1 µM", "quantity": "remaining signal", "result": "91%"}
